Each structure is given as a SMILES string. Values after ≈ are worked out from the molar mass of the structure shown. Active and inactive are the calls of the source. The rule behind the calls is not given here.

Data set [1] concerns PBMC. Description: […] activity in human PBMC stimulated with anti-CD3-mediated CD137 expression in cocultured with […] cell line assessed as increase in secretion of IFN gamma incubated for 48 hrs by Luminex assay. Conditions: DDE = dose-dependent effect. In kind it is functional, cell-based. The procedure, abridged: (§1)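 Healthy-donor PBMCs were thawed into R10 medium and cocultured with HT1376 cells at 10:1 effector:target (1×10^5 PBMC:1×10^4 tumor cells per well). Soluble anti-CD3 OKT3 (100 ng/mL) was added on day 0, then compound, 37 °C, 5% CO2. Supernatant IFNγ and IL-2 taken at 24 and 48 h, measured by Luminex. Four-parameter fit, n = 3, repeated in multiple donors.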

The target of data set [2] is T1, Tumor necrosis factor receptor superfamily member 9 (Homo sapiens, UniProt Q07011). Description: Agonist activity at human CD137 expressed in human HT-1376 cells measured after 6 hrs by […] microplate reader assay. Conditions: filed as agonist. In kind it is cell-based.
T1 sequence (Q07011 whole entry): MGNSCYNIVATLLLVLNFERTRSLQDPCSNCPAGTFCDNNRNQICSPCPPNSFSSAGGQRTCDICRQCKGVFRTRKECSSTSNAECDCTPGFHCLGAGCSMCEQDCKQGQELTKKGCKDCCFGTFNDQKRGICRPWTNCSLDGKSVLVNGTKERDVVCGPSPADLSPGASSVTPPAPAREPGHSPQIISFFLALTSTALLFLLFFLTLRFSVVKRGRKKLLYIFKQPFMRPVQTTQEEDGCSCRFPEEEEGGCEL
The target of data set [3] is T1, Tumor necrosis factor receptor superfamily member 9. Description: Binding affinity to human recombinant CD137 by surface plasmon resonance analysis. The method, boiled down:
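Biacore T200 SPR, human CD137, 25 °C. Peptide series in PBS/0.05% Tween 20 with 0.5% DMSO: top 500 nM (threefold) or 10 μM (twofold), 6 further dilutions. Flow 90 μL/min, 60 s association, 100–600 s dissociation, glycine pH 2 regeneration. DMSO-corrected and double-referenced; kinetic fit gives ka, kd, KD.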
Background: Surface plasmon resonance follows binding to a sensor surface in real time, without labels.

Data set [4] deals with T2, Nectin-4 (Homo sapiens, UniProt Q96NY8).
T2 sequence (Q96NY8 whole entry): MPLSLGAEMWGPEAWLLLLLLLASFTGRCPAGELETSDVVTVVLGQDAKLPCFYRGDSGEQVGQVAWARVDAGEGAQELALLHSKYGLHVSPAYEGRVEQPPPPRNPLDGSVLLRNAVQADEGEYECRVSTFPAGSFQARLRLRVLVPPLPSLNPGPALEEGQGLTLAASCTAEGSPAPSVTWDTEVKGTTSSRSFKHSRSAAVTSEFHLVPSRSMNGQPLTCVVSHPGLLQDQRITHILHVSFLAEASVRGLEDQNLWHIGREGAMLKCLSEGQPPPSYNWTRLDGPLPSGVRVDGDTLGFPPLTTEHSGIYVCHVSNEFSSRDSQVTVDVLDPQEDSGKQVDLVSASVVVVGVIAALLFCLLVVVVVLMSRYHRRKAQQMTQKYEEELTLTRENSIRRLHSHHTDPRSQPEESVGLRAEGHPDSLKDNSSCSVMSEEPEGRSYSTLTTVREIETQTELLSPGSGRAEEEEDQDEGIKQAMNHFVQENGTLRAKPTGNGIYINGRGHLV
Description: Binding affinity to human Nectin-4 assessed as dissociation constant using 1:1 Nectin-4/CD137 by surface plasmon resonance analysis. The procedure, abridged:
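SPR kinetics against human Nectin-4 (residues 32–349, baculovirus/Sf21-expressed, FLAG-tagged), 25 °C. Top 100 nM with 6 further twofold dilutions, 50 μL/min, 60 s association, 400–1200 s dissociation, DMSO-corrected. At least four concentrations used to obtain kon, koff and KD.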

In data set [5] the target is T1, Tumor necrosis factor receptor superfamily member 9. Description: Agonist activity at human CD137 expressed in human NCI-H292 cells measured after 6 hrs by […] microplate reader assay. In kind it is cell-based. Conditions: filed as agonist.
Data set [6] shares this target. Description: Agonist activity at recombinant human CD137 expressed in Jurkat T cells co-expressing response element driven luciferase reporter gene co-cultured with Nectin-4 expressing mouse MC38 cells assessed as luminescence measured after 6 hrs by luciferase reporter gene based co-culture assay. The format is cell-based. Conditions: filed as agonist, DDE = dose-dependent effect. The procedure, abridged: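 Jurkat cells carrying human CD137 and a CD137 response-element luciferase reporter, cocultured for 6 h at 37 °C, 5% CO2 with 10,000 MC38 cells engineered to express mouse Nectin-4 (parental MC38 as negative line). Bio-Glo luminescence read-out, as fold induction over no-test-article wells. Mean of n = 2.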
On the technique in general: Reporter assays use an easily measured gene product as a stand-in for the process of interest.

In data set [7] the test system is PBMC. Description: […] activity in human PBMC stimulated with anti-CD3-mediated CD137 expression in cocultured with […] cell line assessed as increase in secretion of IL2 incubated for 48 hrs by Luminex assay. In kind it is functional, cell-based. Conditions: DDE = dose-dependent effect. The method, boiled down: as §1
Data set [8] addresses T1, Tumor necrosis factor receptor superfamily member 9. Description: Induction of recombinant human CD137 assessed as increase in fold change in Emax incubated for 6 hrs by luminescence based microplate reader assay. Conditions: filed as agonist.
Data set [9] deals with CT26. Description: Antitumor activity against mouse CT26 cells expressed in CD137 transfected in BALB/c mouse at 5 mg/kg, ip.
A short description of data set [10]: Plasma clearance in Cynomolgus monkey at 1 mg/kg, iv administered for 30 min by LC-MS/MS analysis. In kind it is ADME, organism-based, Macaca fascicularis. The procedure, abridged: (§2)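 Male naïve cynomolgus monkeys received 1 mg/kg as a 30 min IV infusion in 25 mM histidine HCl, 10% sucrose, pH 7 (n = 2 animals/compound). Serial K2-EDTA plasma was protein-precipitated with internal standard and analysed by LC–MS/MS (Orbitrap, positive ion). Noncompartmental analysis gave clearance, Vdss and terminal half-life.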

Data set [11] addresses T1, Tumor necrosis factor receptor superfamily member 9. Description: Induction of recombinant human CD137 assessed as increase in fold change in EC50 incubated for 6 hrs by luminescence based microplate reader assay. Conditions: filed as agonist.
Data set [12] is described as follows: Half life in Sprague-Dawley rat at 2 mg/kg, iv by LC/MS/MS analysis. Conditions: in vivo.
A short description of data set [13]: Thermodynamic solubility of the compound in phosphate buffer at pH 7.4. In kind it is physicochemical. Conditions: read-out: Therm_solubility. The method, boiled down:
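Thermodynamic solubility measured in 50 mM phosphate buffer, pH 7.4.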

The test system of data set [14] is CT26. Description: Antitumor activity against mouse CT26 cells expressed in CD137 transfected in BALB/c mouse at 1mg/kg, qd.
In data set [15] the target is T1, Tumor necrosis factor receptor superfamily member 9. Description: Agonist activity at human CD137 expressed in Jurkat T cells co-expressing response element driven luciferase reporter gene assessed as fold change in Emax at 1:1 Nectin-4/CD137 ratio measured after 6 hrs by HT1376/CD137 reporter co-culture assay. In kind it is cell-based. Conditions: filed as agonist.

The nature of data set [16]: Volume of distribution at steady state in Cynomolgus monkey at 1 mg/kg, iv administered for 30 min by LC-MS/MS analysis. The format is ADME, organism-based, Macaca fascicularis. Conditions: plasma, read-out: Vdss. The procedure, abridged:
as §2

The target of data set [17] is T1, Tumor necrosis factor receptor superfamily member 9. Description: Agonist activity at human CD137 expressed in Jurkat T cells co-expressing response element driven luciferase reporter gene assessed as fold change in EC50 at 1:1 Nectin-4/CD137 ratio measured after 6 hrs by HT1376/CD137 reporter co-culture assay. Conditions: filed as agonist. The format is cell-based.

The nature of data set [18]: Half life in Cynomolgus monkey at 1 mg/kg, iv administered for 30 min by LC-MS/MS analysis. In kind it is ADME, organism-based, Macaca fascicularis. Conditions: plasma. The method, boiled down:
as §2

For orientation: Kd means the equilibrium constant for the complex coming apart. `CCCC[C@@H]1NC(=O)[C@H](Cc2ccc(O)cc2)NC(=O)[C@@H]2CCCN2C(=O)[C@H](CC(=O)O)NC(=O)[C@H](C)NC(=O)[C@H](Cc2ccccc2)NC(=O)[C@@H]2CSCCC(=O)N3CN(CN(C3)C(=O)CCSC[C@@H](C(=O)N[C@@H](CNC(=O)CCOCCOCCOCCOCCOCCOCCOCCOCCOCCOCCOCCOCCn3cc(CCC(=O)NCCC(=O)N(C)CC(=O)N(C)CC(=O)N(C)CC(=O)N(C)CC(=O)N(C)CC(=O)N(C)CC(=O)N(C)CC(=O)N(C)CC(=O)N(C)CC(=O)N(C)CC(=O)N[C@H]4CSCCC(=O)N5CN6CN(C5)C(=O)CCSC[C@H](NC(=O)[C@@H](CC(=O)O)NC(=O)[C@H](Cc5cccc7ccccc57)NC(=O)[C@@H]5CCCN5C4=O)C(=O)N[C@@H](CCSC)C(=O)N[C@@H](CCCCNC(=N)N)C(=O)N[C@@H](CC(=O)O)C(=O)N[C@@H](Cc4c[nH]c5ccccc45)C(=O)N[C@@H](CO)C(=O)N[C@@H]([C@@H](C)O)C(=O)N4CCC[C@H]4C(=O)N4C[C@H](O)C[C@H]4C(=O)N[C@@H](Cc4c[nH]c5ccccc45)C(=O)N[C@H](C(N)=O)CSCCC6=O)nn3)C(N)=O)NC1=O)C(=O)CCSC[C@H](NC(=O)[C@H](C)NC(C)=O)C(=O)NC([C@@H](C)CC)C(=O)N[C@@H](CCC(=O)O)C(=O)N[C@@H](CCC(=O)O)C(=O)NCC(=O)N[C@@H](CCC(N)=O)C(=O)N[C@@H](Cc1ccc(O)cc1)C(=O)N2` (stereo not given in full): the Activity entry in [1], in data set [6] and in data set [7] was “Dde” in each case. The outcome in [2] and in [5] was Active. The Kd in [3] worked out at 108 nM; in data set [4], 2.8 nM.
Usually clearance stands for the rate of elimination divided by the concentration. Usually half-life stands for the time in which the quantity being followed falls by half. `CCCC[C@@H]1NC(=O)[C@H](Cc2ccc(O)cc2)NC(=O)[C@@H]2CCCN2C(=O)[C@H](CC(=O)O)NC(=O)[C@H](C)NC(=O)[C@H](Cc2ccccc2)NC(=O)[C@@H]2CSCCC(=O)N3CN(CN(C3)C(=O)CCSC[C@@H](C(=O)N[C@@H](C)C(N)=O)NC1=O)C(=O)CCSC[C@H](NC(C)=O)C(=O)N[C@@H](CC(C)(C)C)C(=O)N1CCC[C@H]1C(=O)N[C@@H](CCC(=O)O)C(=O)N[C@H](CCCCNC(=O)CCc1cn(CCOCCOCCOCCOCCOCCC(=O)N[C@H]3CSCCC(=O)N4CN5CN(C4)C(=O)CCSC[C@H](NC(=O)[C@@H](CC(=O)O)NC(=O)[C@H](Cc4cccc6ccccc46)NC(=O)[C@@H]4CCCN4C3=O)C(=O)N[C@@H](CCSC)C(=O)N[C@@H](CCCCNC(=N)N)C(=O)N[C@@H](CC(=O)O)C(=O)N[C@@H](Cc3c[nH]c4ccccc34)C(=O)N[C@@H](CO)C(=O)N[C@@H]([C@@H](C)O)C(=O)N3CCC[C@H]3C(=O)N3C[C@H](O)C[C@H]3C(=O)N[C@@H](Cc3c[nH]c4ccccc34)C(=O)N[C@H](C(N)=O)CSCCC5=O)nn1)C(=O)N1CCC[C@H]1C(=O)N[C@@H](Cc1ccc(O)cc1)C(=O)N2`: the fold change (FC) was determined as 2 in [8], 8.3 in data set [11], 2 in data set [15] and 8.3 in data set [17]. Further, the Activity entry in data set [1] and in [7] was “Dde” throughout. The outcome in data set [9] and in data set [14] was Active. The compound also showed a clearance in data set [10] of 30 mL/min/kg. Also, the half-life in data set [12] was 55.8 min; in data set [18], 30 min. For the same compound, in data set [13], the solubility thermodynamic stood at 29 mg/mL (≈ 6.16 mM). The Vd in [16] is 0.6 L/kg.

The values are drawn from ChEMBL document CHEMBL5143736, “Discovery and Optimization of a Synthetic Class of Nectin-4-Targeted CD137 Agonists for Immuno-oncology” (J Med Chem, 2022).
